Here are results for 13 compounds from ChEMBL document CHEMBL4229468, “Novel cinnamaldehyde-based aspirin derivatives for the treatment of colorectal cancer” (Bioorg Med Chem Lett, 2018).

Data set [1] relates to HCT-8. Kind of data set: Antiproliferative activity against human HCT8 cells after 72 hrs by MTT assay. Format: functional, cell-based. The conditions noted are these: HCT-8, 72 h. The gist of the method:
(§1)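 MTT proliferation assay (details in supplement); positive control 5-FU; mixture comparator ASA + CA physical mixture at 1:1 mole ratio; IC50 = concentration inhibiting 50% of proliferation; mean ± SD from three independent experiments.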

Data set [2] relates to DLD-1. Briefly: Antiproliferative activity against human DLD1 cells after 72 hrs by MTT assay. The data set is classed as functional, cell-based. The settings on record: DLD-1, 72 h. In a few lines:
(§2)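 MTT proliferation assay on colorectal cancer (DLD-1) or non-tumorigenic colon (CCD841) cells. IC50 is the drug concentration inhibiting 50% of cell proliferation, given as the mean ± SD of three independent experiments.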

Data set [3] has as its system CCD-841CoN. Kind of data set: Antiproliferative activity against human CCD-841-CoN cells after 72 hrs by MTT assay. The data set is classed as cell-based. The gist of the method:
as §2

The test system of data set [4] is HCT-8. Kind of data set: Potency index, ratio of 5-FU IC50 to test compound IC50 for human HCT8 cells. Format: functional.
Data set [5] in a line: Selectivity index, ratio of IC50 for human CCD-841-CoN cells to IC50 for human HCT8 cells. Format: toxicity. The settings on record: CCD-841-CoN cells versus HCT8 cells, read-out: Ratio IC50.
Data set [6] in a line: Selectivity index, ratio of IC50 for human CCD-841-CoN cells to IC50 for human DLD1 cells. The data set is classed as toxicity. The conditions noted are these: CCD-841-CoN cells versus DLD1 cells, read-out: Ratio IC50. The gist of the method: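 MTT IC50 in DLD-1 and non-tumorigenic CCD841 colon cells; IC50 = concentration inhibiting 50% proliferation; mean ± SD, three independent experiments.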

Data set [7] concerns HCT-8. Briefly: Antitumor activity against human HCT8 cells xenografted in BALB/c nude mouse assessed as tumor weight at 60 mg/kg, ip administered daily for 32 days measured every 4 days during compound dosing relative to control. The data set is classed as functional. The gist of the method: (§3)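 HCT-8 cells inoculated subcutaneously; after solid tumours established, mice randomized to daily intraperitoneal dosing at 60 mg/kg or vehicle Tween 80/PBS (5:95) for 32 consecutive days; tumour volume, tumour weight and body weight recorded; n = 6 per group; mean ± SD; P vs vehicle.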

The subject of data set [8] is Mus musculus. Kind of data set: Toxicity in BALB/c nude mouse xenografted with human HCT8 cells assessed as change in body weight at 60 mg/kg, ip administered daily for 32 days. The data set is classed as organism-based. The conditions noted are these: in vivo, 768 h. The gist of the method:
as §3

Data set [9] concerns HCT-8. Kind of data set: Cell cycle arrest in human HCT8 cells assessed as accumulation at G1 phase after 24 hrs by propidium iodide staining-based flow cytometric method. The data set is classed as functional.
Data set [10] has as its system HCT-8. Kind of data set: Cell cycle arrest in human HCT8 cells assessed as accumulation at G1 phase at 3 uM after 24 hrs by propidium iodide staining-based flow cytometric method (reference value: 40.05%). Format: functional.
The subject of data set [11] is HCT-8. Kind of data set: Cell cycle arrest in human HCT8 cells assessed as accumulation at S phase at 3 uM after 24 hrs by propidium iodide staining-based flow cytometric method (reference value: 36.19%). The data set is classed as functional.
Data set [12] concerns HCT-8. Briefly: Cell cycle arrest in human HCT8 cells assessed as accumulation at G2 phase at 3 uM after 24 hrs by propidium iodide staining-based flow cytometric method (reference value: 23.77%). Format: functional.
The subject of data set [13] is HCT-8. Briefly: Cell cycle arrest in human HCT8 cells assessed as accumulation at G1 phase at 6 uM after 24 hrs by propidium iodide staining-based flow cytometric method (reference value: 40.05%). The data set is classed as functional.
Data set [14] relates to HCT-8. Kind of data set: Cell cycle arrest in human HCT8 cells assessed as accumulation at S phase at 6 uM after 24 hrs by propidium iodide staining-based flow cytometric method (reference value: 36.19%). The data set is classed as functional.
The test system of data set [15] is HCT-8. Briefly: Cell cycle arrest in human HCT8 cells assessed as accumulation at G2 phase at 6 uM after 24 hrs by propidium iodide staining-based flow cytometric method (reference value: 23.77%). Format: functional.
Data set [16] concerns HCT-8. Kind of data set: Cell cycle arrest in human HCT8 cells assessed as accumulation at G1 phase at 12 uM after 24 hrs by propidium iodide staining-based flow cytometric method (reference value: 40.05%). The data set is classed as functional.
For data set [17], the system named is HCT-8. Briefly: Cell cycle arrest in human HCT8 cells assessed as accumulation at S phase at 12 uM after 24 hrs by propidium iodide staining-based flow cytometric method (reference value: 36.19%). The data set is classed as functional.
Data set [18] concerns HCT-8. Kind of data set: Cell cycle arrest in human HCT8 cells assessed as accumulation at G2 phase at 12 uM after 24 hrs by propidium iodide staining-based flow cytometric method (reference value: 23.77%). The data set is classed as functional.
Data set [19] has as its system HCT-8. Kind of data set: Induction of apoptosis in human HCT8 cells after 24 hrs by annexin V-FITC/propidium iodide staining-based flow cytometric method. The data set is classed as functional, cell-based.
Data set [20] has as its system HCT-8. Kind of data set: Induction of apoptosis in human HCT8 cells assessed as early apoptotic cells at 3 uM after 24 hrs by annexin V-FITC/propidium iodide staining-based flow cytometric method (reference value: 0.25%). The data set is classed as functional.
For data set [21], the system named is HCT-8. Briefly: Induction of apoptosis in human HCT8 cells assessed as early apoptotic cells at 6 uM after 24 hrs by annexin V-FITC/propidium iodide staining-based flow cytometric method (reference value: 0.25%). The data set is classed as functional.
In data set [22] the test system is HCT-8. Kind of data set: Induction of apoptosis in human HCT8 cells assessed as early apoptotic cells at 12 uM after 24 hrs by annexin V-FITC/propidium iodide staining-based flow cytometric method (reference value: 0.25%). The data set is classed as functional.
The test system of data set [23] is HCT-8. Kind of data set: Induction of apoptosis in human HCT8 cells assessed as early apoptotic cells at 6 uM after 24 hrs in presence of ROS scavenger NAC by annexin V-FITC/propidium iodide staining-based flow cytometric method (reference value: 0.25%). The data set is classed as functional.
Data set [24] relates to HCT-8. Kind of data set: Induction of apoptosis in human HCT8 cells assessed as late apoptotic cells at 6 uM after 24 hrs in presence of ROS scavenger NAC by annexin V-FITC/propidium iodide staining-based flow cytometric method (reference value: 5.42%). Format: functional.
In data set [25] the test system is HCT-8. Kind of data set: Induction of apoptosis in human HCT8 cells assessed as upregulation of cleaved caspase-3 levels after 24 hrs by Western blot method. Format: functional, cell-based. The gist of the method:
(§4)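 Cells treated 24 h with 0, 3, 6, 12 μM or control (0.1% DMSO); whole-cell lysates immunoblotted for cleaved caspase 3 and PARP.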

Data set [26] has as its system HCT-8. Briefly: Induction of apoptosis in human HCT8 cells assessed as upregulation of cleaved PARP levels after 24 hrs by Western blot method. Format: functional, cell-based. In a few lines:
as §4

Data set [27] relates to HCT-8. Kind of data set: Induction of reactive oxygen species formation in human HCT8 cells at 3 uM after 24 hrs by DCFH-DA dye-based flow cytometric method (reference value: 3.67%). The data set is classed as functional. In a few lines:
(§5)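 Cells treated 24 h with 0, 3, 6 or 12 μM, stained with fluorogenic 2',7'-dichlorofluorescin diacetate; ROS level read by flow cytometry.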

Data set [28] relates to HCT-8. Briefly: Induction of reactive oxygen species formation in human HCT8 cells at 6 uM after 24 hrs by DCFH-DA dye-based flow cytometric method (reference value: 3.67%). The data set is classed as functional. In a few lines:
as §5

Data set [29] has as its system HCT-8. Briefly: Induction of reactive oxygen species formation in human HCT8 cells at 12 uM after 24 hrs by DCFH-DA dye-based flow cytometric method (reference value: 3.67%). The data set is classed as functional. In a few lines: as §5
The subject of data set [30] is HCT-8. Briefly: Induction of apoptosis in human HCT8 cells assessed as late apoptotic cells at 3 uM after 24 hrs by annexin V-FITC/propidium iodide staining-based flow cytometric method (reference value: 2.40%).
For data set [31], the system named is HCT-8. Briefly: Induction of apoptosis in human HCT8 cells assessed as late apoptotic cells at 6 uM after 24 hrs by annexin V-FITC/propidium iodide staining-based flow cytometric method (reference value: 2.40%).
Data set [32] relates to HCT-8. Kind of data set: Induction of apoptosis in human HCT8 cells assessed as late apoptotic cells at 12 uM after 24 hrs by annexin V-FITC/propidium iodide staining-based flow cytometric method (reference value: 2.40%).
Data set [33] concerns HCT-8. Briefly: Antiproliferative activity against human HCT8 cells after 72 hrs in presence of aspirin by MTT assay. Format: functional, cell-based. The conditions noted are these: HCT-8, 72 h. The gist of the method: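 MTT proliferation assay in HCT-8 colorectal cancer cells, run on a physical mixture with aspirin at a 1:1 mole ratio. IC50 is the concentration inhibiting 50% of cell proliferation, given as the mean ± SD of three independent experiments.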

Data set [34] relates to HCT-8. Kind of data set: Antiproliferative activity against human HCT8 cells after 72 hrs in presence of cinnamaldehyde by MTT assay. The conditions noted are these: HCT-8, 72 h. Format: functional, cell-based. In a few lines:
as §1

`COC(=O)c1ccccc1OC(C)=O`: in data set [1], the IC50 was over 100 µM.

In the case of `COc1ccc(OC(=O)c2ccccc2OC(C)=O)c(/C=C/C=O)c1`, the IC50 in data set [1] is 9.3 µM.

As for `CC(=O)Oc1ccccc1C(=O)Oc1ccc(Br)cc1/C=C/C=O`, in data set [1], the half-maximal inhibitory concentration (IC50) was found to be 5.6 µM.

In turn, `COc1cccc(/C=C/C=O)c1OC(=O)c1ccccc1OC(C)=O` displayed a 50% inhibitory concentration (IC50) in data set [1] of 17.6 µM.

Take `CC(=O)Oc1ccccc1C(=O)Oc1ccc(F)cc1/C=C/C=O`: the IC50 in data set [1] turned out to be 2.6 µM; in data set [2], 4.3 µM; in data set [3] it was 30.7 µM. In addition, the “Ratio IC50” value in data set [4] is 11. Further, the selectivity ratio in data set [5] amounted to 11; in data set [6] it was 7. Moreover, the Activity is 47% in [7]; “Non-Toxic” in data set [8]; “Dose-dependent effect” in [9]; 43.17% in data set [10]; 35.89% in data set [11]; 20.94% in data set [12]. Moreover, the Activity in data set [13] amounted to 48.66%; in data set [14] it was 38.71%; in [15], 12.63%; in [16], 51.62%; in [17], 36.15%; in [18], 12.23%. The Activity result in data set [19] was “Dose-dependent effect”; in data set [20], 8.69%; in data set [21], 15.56%; in [22] it was 15.84%; in [23] it was 7.4%; in [24] it was 5.58%. Further, the Activity result in [25] was “Dose-dependent effect”; in data set [26] it was “Dose-dependent effect”; in data set [27], 18.67%; in data set [28], 25.07%; in data set [29], 47.83%; in data set [30] it was 5.42%. The values for the Activity in data set [31] and in data set [32] were 17.03% and 27.71%, respectively.

Consider `O=C/C=C/c1ccccc1` [CINNAMALDEHYDE], for which the half-maximal inhibitory concentration (IC50) in [1] stood at 29.4 µM; in data set [33], 15.6 µM.

In data set [1], `COc1ccc(/C=C/C=O)c(OC(=O)c2ccccc2OC(C)=O)c1` gave an IC50 of 15.8 µM.

For the compound `CC(=O)Oc1ccccc1C(=O)Oc1ccc(Cl)cc1/C=C/C=O`, 4.3 µM corresponded to half-maximal inhibition in data set [1] (IC50).

`CC(=O)Oc1ccccc1C(=O)O` [ASPIRIN]: the results for the IC50 in data set [1] and in [34] were over 100 µM and 15.6 µM, respectively.

With `O=c1[nH]cc(F)c(=O)[nH]1` [FLUOROURACIL], the values for the IC50 in data set [1], in [2] and in [3] were 28.9 µM, 33 µM and 35.7 µM, respectively.

For `CC(=O)Oc1ccccc1C(=O)Oc1ccc(C)cc1/C=C/C=O`, in data set [1], the IC50 stood at 8.5 µM.

Regarding `CC(=O)Oc1ccc(F)cc1/C=C/C=O`, in [1], the midpoint of inhibition, the IC50, lay at 10.5 µM.

The compound `CC(=O)Oc1ccccc1C(=O)Oc1ccccc1/C=C/C=O` came in with an IC50 in data set [1] of 20.3 µM.
